From PubChem BioAssay
The sample as a whole holds a higher share of hits than the screen did.
UPR CHOP act: activators of apoptotic arm of unfolded protein response (CHOP) | hit rate 0.34% among 330,000 | CHO-CHOP luciferase reporter, UPR activation, luminescence; percent of tunicamycin response over DMSO baseline | activation, % at 10 µM;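 active = at 10 µM dose, activation of 40% or more, normalized to positive control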
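System: CHO CHOP reporter cells. Amount: 500 cells per well. Buffer or medium: F12 medium, 10% FBS. Compound dosing: one dose, 10 µM in 0.5% DMSO. Incubation: 6 h compound exposure at 37 °C after overnight seeding. Technique: Steady-Glo luciferase luminescence. Benchmarks: tunicamycin and DMSO controls.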
Jurkat NFkB inh: inhibitors of the PMA/ionomycin-induced NF-kB reporter in Jurkat cells; hit rate 0.53% among 330,000; PMA/ionomycin-induced NF-kB luciferase reporter, luminescence; AID 435003; inhibition, % at 4 µM; in the data active = inhibition above about 50%
697 NFkB inh: lowers PMA/ionomycin-induced NF-kB signal in 697 B cells. 697 B-cell NF-kB luciferase reporter, 16 h. inhibition, % at 4 µM. hit rate 0.33% among 330,000. AID 435022; in the data active = inhibition above about 35%
CHOP inh: inhibitors of CHOP induction in ER stress response | hit rate 3.8% among 220,000 | CHO-K1 CHOP-promoter luciferase, tunicamycin-induced, 15-18 h | AID 2732 | inhibition, % at 10 µM;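 active = compounds that reduced the stress-induced luciferase reporter signal by more than about 70% of percent inhibition, limit read from the data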
XBP1 UPR activ: activators of adaptive arm of unfolded protein response (XBP1). CHO-XBP1 luciferase reporter, IRE1-XBP1 UPR activation, luminescence; percent of tunicamycin response, DMSO as zero. activation, % at 20 µM. hit rate 0.33% among 330,000. AID 463104;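 active = versus positive control, 20 µM dose yields 30% or more activation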
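Assay system: CHO-XBP1 luciferase reporter cells; Schedule: 6 h treatment, 37 °C; Detection: glow luminescence from Steady-Glo reagent; Benchmarks: high control tunicamycin 10 µg/mL final, low control DMSO vehicle only.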
Hits are given with their value.

CCS(=O)(=O)n1nc(-c2ccccc2)cc1N was read as UPR CHOP act inactive, Jurkat NFkB inh inactive, 697 NFkB inh inactive, CHOP inh inactive and XBP1 UPR activ inactive.
Screening CSCCC(Nc1ncnc2ccc(Br)cc12)C(=O)O (centres undefined) returned UPR CHOP act inactive, Jurkat NFkB inh inactive, 697 NFkB inh inactive, CHOP inh inactive and XBP1 UPR activ inactive.
COc1cc(/C=C2\SC(N)=NC2=O)ccc1OCC(=O)Nc1ccccc1C was read as UPR CHOP act inactive, Jurkat NFkB inh inactive, 697 NFkB inh inactive and XBP1 UPR activ inactive.
For O=C(O)c1ccccc1C(=O)NC1CCCCNC1=O (centres undefined) the results were UPR CHOP act inactive, Jurkat NFkB inh inactive, 697 NFkB inh inactive, CHOP inh inactive and XBP1 UPR activ inactive.
`CC(OC(=O)c1cnccn1)C(=O)c1ccccc1` (centres undefined) gave UPR CHOP act inactive, Jurkat NFkB inh inactive, 697 NFkB inh inactive and XBP1 UPR activ inactive.
For COc1ccc(NC(=O)c2cc(-c3ccccc3O)n[nH]2)cc1Cl the results were UPR CHOP act inactive, Jurkat NFkB inh inactive, 697 NFkB inh inactive and XBP1 UPR activ inactive.
O=C(c1cc2nc(-c3ccco3)cc(C(F)(F)F)n2n1)N1CCCc2ccccc21 was read as UPR CHOP act inactive, Jurkat NFkB inh inactive, 697 NFkB inh inactive, CHOP inh 71 and XBP1 UPR activ inactive.
O=[N+]([O-])c1ccc(O)c(-c2nc(-c3ccccc3)c(-c3cccs3)[nH]2)c1 was read as UPR CHOP act inactive, Jurkat NFkB inh inactive, 697 NFkB inh inactive, CHOP inh 85 and XBP1 UPR activ inactive.
Screening Cc1ccc(NC(=O)NCC2CCN(Cc3cccc(Cl)c3)CC2)cc1Cl returned UPR CHOP act inactive, Jurkat NFkB inh inactive, 697 NFkB inh inactive, CHOP inh 89 and XBP1 UPR activ inactive.
Screening Cc1cc(NS(=O)(=O)c2ccc(NC(=O)Nc3cccc(C(F)(F)F)c3)cc2)no1 returned UPR CHOP act inactive, Jurkat NFkB inh inactive, 697 NFkB inh inactive and XBP1 UPR activ inactive.
COc1ccccc1OCC(=O)NNC(=O)C1CCN(c2ncnc3sc(C)c(C)c23)CC1 was read as UPR CHOP act inactive, Jurkat NFkB inh inactive, 697 NFkB inh inactive and XBP1 UPR activ inactive.
CC(C)Cc1nnc(NC(=O)Nc2ccccc2)s1 was read as UPR CHOP act inactive, Jurkat NFkB inh inactive, 697 NFkB inh inactive, CHOP inh 70 and XBP1 UPR activ inactive.
Screening Cn1cccc1C(=O)OCc1cc(Cl)cc2c1OCOC2 returned UPR CHOP act inactive, Jurkat NFkB inh inactive, 697 NFkB inh inactive, CHOP inh 73 and XBP1 UPR activ inactive.
Screening Cc1ccc(CC(=O)Nc2ccccc2-c2ccccc2)cc1C returned UPR CHOP act inactive, Jurkat NFkB inh inactive, 697 NFkB inh inactive, CHOP inh 89 and XBP1 UPR activ inactive.
Screening COc1ccc(C(=O)NCCc2ccccc2)cc1OC returned UPR CHOP act inactive, Jurkat NFkB inh inactive, 697 NFkB inh inactive and XBP1 UPR activ inactive.
Screening O=[N+]([O-])c1ccccc1NCc1c(O)ccc2ccccc12 returned UPR CHOP act inactive, Jurkat NFkB inh inactive, 697 NFkB inh inactive, CHOP inh 89 and XBP1 UPR activ inactive.
`CCCc1ccc(/C=C2\C(=O)c3ccccc3C(O)=C2C(=O)OCC)cc1` gave UPR CHOP act inactive, Jurkat NFkB inh inactive, 697 NFkB inh inactive, CHOP inh 85.8 and XBP1 UPR activ inactive.
For Cc1ccc(C(=O)ONc2ccc(N=O)cc2)cc1 the results were UPR CHOP act inactive, Jurkat NFkB inh inactive, 697 NFkB inh inactive, CHOP inh inactive and XBP1 UPR activ inactive.
For CSC1=NCCN1C(=O)c1c(-c2ccccc2Cl)noc1C the results were UPR CHOP act inactive, Jurkat NFkB inh inactive, 697 NFkB inh inactive, CHOP inh 89.0 and XBP1 UPR activ inactive.
`CCOC(=O)c1c(-c2ccc(C)o2)csc1NC(=O)CN1CCCCC1` gave UPR CHOP act inactive, Jurkat NFkB inh inactive, 697 NFkB inh inactive, CHOP inh inactive and XBP1 UPR activ inactive.
`O=[N+]([O-])c1ccc(OCc2cccc(COc3ccc([N+](=O)[O-])cc3)n2)cc1` gave UPR CHOP act inactive, Jurkat NFkB inh inactive, 697 NFkB inh inactive, CHOP inh 83 and XBP1 UPR activ inactive.
For COC(=O)c1cc2c(s1)-c1ccccc1CC2 the results were UPR CHOP act inactive, Jurkat NFkB inh inactive, 697 NFkB inh inactive, CHOP inh 91.3 and XBP1 UPR activ inactive.
For Cc1nc2ccsc2c(=O)n1-c1cccc(Cl)c1 the results were UPR CHOP act inactive, Jurkat NFkB inh inactive, 697 NFkB inh inactive and XBP1 UPR activ inactive.
`O=C(NC(=S)Nc1nc(-c2ccc(Br)cc2)cs1)c1ccco1` gave UPR CHOP act inactive, Jurkat NFkB inh inactive, 697 NFkB inh inactive, CHOP inh 84 and XBP1 UPR activ inactive.
`O=C(N/N=C/c1cccnc1)c1ccc(NC(=O)C(c2ccccc2)c2ccccc2)cc1` gave UPR CHOP act inactive, Jurkat NFkB inh inactive, 697 NFkB inh inactive, CHOP inh 78 and XBP1 UPR activ inactive.
For O=c1cc(-c2ccccc2)nc(N2CCN(Cc3ccc4c(c3)OCO4)CC2)[nH]1 the results were UPR CHOP act inactive, Jurkat NFkB inh inactive, 697 NFkB inh inactive, CHOP inh 71 and XBP1 UPR activ inactive.
`COc1cccc(/C=N/Nc2nnc3c(n2)[nH]c2ccccc23)c1OC` gave UPR CHOP act inactive, Jurkat NFkB inh inactive, 697 NFkB inh inactive, CHOP inh inactive and XBP1 UPR activ inactive.
CCOC(=O)c1c(C)[nH]c(C(=O)OCCOc2ccc(Cl)cc2)c1C was read as UPR CHOP act inactive, Jurkat NFkB inh inactive, 697 NFkB inh inactive, CHOP inh 72 and XBP1 UPR activ inactive.
`CCCn1c(SCCc2ccccc2)nc2c1c(=O)[nH]c(=O)n2C` gave UPR CHOP act inactive, Jurkat NFkB inh inactive, 697 NFkB inh inactive, CHOP inh inactive and XBP1 UPR activ inactive.
CCOc1ccc(CCN2C(=O)C(=O)N([C@H](CCCN(C)Cc3ccccc3)CNCc3ccccc3)C[C@@H]2C(C)C)cc1 was read as UPR CHOP act inactive, Jurkat NFkB inh inactive, 697 NFkB inh inactive, CHOP inh inactive and XBP1 UPR activ inactive.
For CCOC(=O)c1sc(NC(=O)CSc2n[nH]c(-c3ccc(Cl)cc3Cl)n2)c(C#N)c1C the results were UPR CHOP act inactive, Jurkat NFkB inh inactive, 697 NFkB inh inactive, CHOP inh 75.3 and XBP1 UPR activ inactive.
Screening CCn1c(Cn2nnc(-c3ccccc3)n2)nnc1SCC(=O)Nc1ccccc1 returned UPR CHOP act inactive, Jurkat NFkB inh inactive, 697 NFkB inh inactive, CHOP inh 88 and XBP1 UPR activ inactive.
